# Data from ChEMBL document CHEMBL1156199, “Synthesis of new acridone derivatives, inhibitors of NS3 helicase, which efficiently and specifically inhibit subgenomic HCV replication” (J Med Chem, 2010).
# Calls of active or inactive are those of the source. No cut-off for these calls is given here.
# Assays:
# [1] = Inhibition of HCV NS3 helicase in presence of 1.5 mM ATP; set-up: species or system Hepacivirus hominis
# [2] = tested on: Hepatitis C virus; test: Antiviral activity against HCV 1b infected in mutant human HuH7 cells assessed as inhibition of viral RNA replication after 4 days by replicon assay; assay type: functional, organism-based, Hepacivirus hominis; settings: genotype 1b, Huh-7, 96 h
# [3] = tested on: NS3 helicase (Hepatitis C virus genotype 1a); test: Inhibition of HCV 1a NS3 helicase by fluorimetry
# [4] = Cytotoxicity against human HuH7 cells after3 days by XTT assay
# [5] = tested on: Hepatitis C virus; test: Antiviral activity against HCV 1b infected in human HuH7 cells assessed as inhibition of viral RNA replication after 4 days by replicon assay; assay type: functional, organism-based, Hepacivirus hominis; settings: genotype 1b, Huh-7, 96 h
# How it was run: (§1)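 Huh-7 cells carrying genotype 1b subgenomic replicon; compounds in DMSO tested from 1 to 200 μM or 1 μM to 1 mM depending on solubility; luminescence-based replicon RNA amplification assay; EC50 = concentration reducing luminescence by 50%.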
# [6] = tested on: Hepatitis C virus; test: Antiviral activity against HCV 1b infected in human HuH7 cells assessed as inhibition of viral RNA replication at 10 uM after 4 days by replicon assay; assay type: functional, Hepacivirus hominis; settings: genotype 1b, Huh-7, 168 h, in the assay text read “after 7 days” for “after 4 days”
# How it was run: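 Huh-7 cells with genotype 1b subgenomic replicon seeded at 4 × 10⁵ per dish in DMEM, grown 7 days with 0, 1, 10 or 100 μM compound; 5 μg total RNA reverse transcribed (3UTR, oligo(dT)15, random hexamer primers), equal cDNA used for real-time PCR (45 cycles, 56 °C annealing) to quantify replicon RNA.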
# [7] = Inhibition of HCV NS3 helicase in presence of 0.5 mM ATP; set-up: species or system Hepacivirus hominis
# [8] = Inhibition of HCV 3a NS3 helicase by fluorimetry; set-up: species or system Hepatitis C virus subtype 3a
# How it was run: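 Fluorometric helicase unwinding assay with a dsDNA substrate at 37 °C; NS3 helicase domain (genotype […], from patient-derived RNA) expressed in baculovirus and purified from insect cells, used at 50 nM; IC50 = concentration reducing helicase activity by 50%, relative to DMSO control.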
# [9] = Inhibition of HCV NS3 helicase in presence of 2.5 mM ATP; set-up: species or system Hepacivirus hominis
# [10] = Therapeutic index, ratio of CC50 for human HuH7 cells to EC50 for HCV 1b; assay type: cell-based, Huh-7; settings: read-out: Ratio CC50/EC50
# How it was run: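 Therapeutic index calculated as CC50 (XTT, replicon-bearing Huh-7 cells) divided by EC50 (luminescence replicon assay, genotype 1b).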
# [11] = tested on: Nucleic Acid; test: Binding affinity to […] assessed as inhibition of ethidium bromide DNA intercalation by gel migration retardation assay; assay type: nucleic-acid assay; settings: Hepacivirus hominis
# How it was run: (§2)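 dsNA gel migration retardation assay on dsDNA: compound (100 or 500 μM) incubated with dsDNA, ethidium bromide staining; intercalation read as partial or total loss of the dsDNA band; DMSO as negative and epidoxorubicin as positive control.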
# [12] = tested on: Nucleic Acid; test: Binding affinity to […] assessed as inhibition of ethidium bromide DNA intercalation at 100 uM by gel migration retardation assay; assay type: nucleic-acid assay; settings: Hepacivirus hominis; how it was run: as §2
# [13] = tested on: Nucleic Acid; test: Binding affinity to HCV dsRNA assessed as inhibition of ethidium bromide RNA intercalation by gel migration retardation assay; assay type: nucleic-acid assay; settings: Hepacivirus hominis
# How it was run: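 dsRNA gel migration retardation assay: compound incubated with dsRNA, ethidium bromide staining; intercalation read as partial or total disappearance of the dsRNA band; DMSO and epidoxorubicin controls.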
# [14] = tested on: Hepatitis C virus; test: Antiviral activity against HCV 1b infected in human HuH7 cells assessed as inhibition of viral RNA replication at 2.7 uM after 4 days by replicon assay; assay type: functional, Hepacivirus hominis; settings: genotype 1b, Huh-7, 96 h; how it was run: as §1
# [15] = tested on: Hepatitis C virus; test: Antiviral activity against HCV 1b infected in human HuH7 cells assessed as inhibition of viral RNA replication at 5.8 uM after 4 days by replicon assay; assay type: functional, Hepacivirus hominis; settings: genotype 1b, Huh-7, 96 h; how it was run: as §1
Compound,IC50 [3] [µM],CC50 at 72 h [4] [µM],EC50 [5] [µM],selectivity ratio [10],other results
COc1cccc2c(=O)c3cc(F)cc(C(=O)Nc4cccnc4)c3[nH]c12,8.6,> 1000,0.98,> 1000,IC50 [1]: 8.6 µM; EC50 [2]: 251 µM; inhibition at 10 µM [6]: 85%; IC50 [7]: 10.9 µM; IC50 [8]: 7.3 µM; IC50 [9]: 9.9 µM
COc1cccc2c(=O)c3cccc(C(=O)Nc4ccccn4)c3[nH]c12,6.2,2.5,2.3,1.1,Activity [11]: Active
[N-]=[N+]=N[C@]1(CO)O[C@@H](n2ccc(N)nc2=O)[C@H](O)[C@@H]1O [4'-AZIDOCYTIDINE],–,> 200,–,> 143,–
COc1cccc2c(=O)c3cc(F)cc(C(=O)Nc4cc(Cl)ccn4)c3[nH]c12,46.3,> 100,> 100,–,–
COc1cccc2c(=O)c3cccc(C(=O)Nc4cccnc4)c3[nH]c12,20.6,> 100,3.5,> 28,Activity [11]: Active; Activity [12]: Active
COc1cccc2c(=O)c3cc(Cl)cc(C(=O)Nc4ccccn4)c3[nH]c12,64.7,15.8,5,3.2,Activity [13]: inactive
COc1cccc2c(=O)c3cc(Cl)cc(C(=O)Nc4cccnc4)c3[nH]c12,54.6,19.3,0.96,20.1,–
COc1cc(NC(=O)c2cccc3c(=O)c4cccc(OC)c4[nH]c23)cc(OC)c1OC,751,> 500,203,> 2.5,–
COc1cccc2c(=O)c3cc(F)cc(C(=O)Nc4ccccn4)c3[nH]c12,4.7,> 100,–,–,IC50 [1]: 4.7 µM; IC50 [7]: 6.5 µM; inhibition at 2.7 µM [14]: 30%; IC50 [9]: 5.1 µM
COc1cccc2c(=O)c3cc(Cl)cc(C(=O)Nc4cc(Cl)ccn4)c3[nH]c12,1.5,> 100,> 100,–,IC50 [1]: 1.5 µM; IC50 [7]: 1.1 µM; IC50 [9]: 1.1 µM
COc1cccc2c(=O)c3cccc(C(=O)Nc4cc(Cl)ccn4)c3[nH]c12,35.8,171,–,–,inhibition at 5.8 µM [15]: 30%
O=C(Nc1ccncc1)c1cccc2c(=O)c3cccc(OCc4ccccc4)c3[nH]c12,8,> 100,> 100,–,–
NC(=O)c1ncn([C@@H]2O[C@H](CO)[C@@H](O)[C@H]2O)n1 [RIBAVIRIN],–,1060,17.6,60.2,–
